# Measurements pooled from the literature.
# Lines come from different studies, so protocols differ.
# EGFR: Epidermal growth factor receptor (EGFR, Homo sapiens, UniProt P00533)
# EGFR A750P/del747-749: Epidermal growth factor receptor (EGFR, Homo sapiens, UniProt P00533, A750P/del747-749)
# EGFR G719C: Epidermal growth factor receptor (EGFR, Homo sapiens, UniProt P00533, G719C)
# EGFR del746-750: Epidermal growth factor receptor (EGFR, Homo sapiens, UniProt P00533, del746-750)
# EGFR L858R/T790M: Epidermal growth factor receptor (EGFR, Homo sapiens, UniProt P00533, L858R/T790M)
# EGFR del752-759: Epidermal growth factor receptor (EGFR, Homo sapiens, UniProt P00533, del752-759)
# EGFR L861Q: Epidermal growth factor receptor (EGFR, Homo sapiens, UniProt P00533, L861Q)
# EGFR T790M: Epidermal growth factor receptor (EGFR, Homo sapiens, UniProt P00533, T790M)
Structure (SMILES),target,read-out,technique,concentration,remaining binding [%]
C[C@@H]1CN(c2ccc3ncc(-c4ccc5[nH]nc(C6CC6)c5c4)n3n2)C[C@H](C)O1,EGFR,binding,competition with immobilised ligand,0.5 µM,31
Cc1nc(C2CCN(C(=O)c3ccc(OC(F)(F)F)cc3N)CC2)c2ncc(N3CCN(C)CC3)cc2n1,EGFR A750P/del747-749,cell-free assay,competition with immobilised ligand,1 µM,70
F[C@@H]1CCN(c2nccc(-c3cnn4ncccc34)n2)C1,EGFR G719C,binding,,1 µM,100
O=C(c1ccc(Nc2ncc(Cl)c(-c3cc4ccccc4s3)n2)cc1)N1CCC(N2CCCC2)CC1,EGFR A750P/del747-749,binding,competition with immobilised ligand,1 µM,86
CN1CCN(c2ccc(Nc3nccc(-c4cccc([N+](=O)[O-])c4)n3)cc2C(F)(F)F)CC1,"Epidermal growth factor receptor (EGFR, Homo sapiens, UniProt P00533, L858R)",binding,,10 µM,72
CN(C)c1nccc(-c2cnc3ncccn23)n1,EGFR del746-750,binding,,1 µM,60
O=C(c1ccc(Nc2nccc(-c3cc4ccccc4s3)n2)cc1)N1CCC(N2CCCC2)CC1,EGFR,binding,competition with immobilised ligand,1 µM,97
Cc1noc([C@H]2C[C@@H](c3ccc(C(F)(F)F)cc3)CN(C(=O)N3CCS(=O)(=O)C3)C2)n1,EGFR L858R/T790M,cell-free assay,competition with immobilised ligand,1 µM,96
CNC(=O)[C@@H]1CC[C@@H](n2c(-c3ccc4cnccc4c3)nc3ccc(C(=O)NCc4cccc(C(N)=O)c4)cc32)C1,EGFR del752-759,binding,competition with immobilised ligand,1 µM,91
Nc1ncc2c(n1)-c1c([nH]c3ccc(C#CC4CC4)cc13)CCCC2,EGFR L861Q,binding,competition with immobilised ligand,1 µM,92
O=C(O)[C@@H]1[C@@H](Cn2nnc3ccccc3c2=O)CC[C@H]1C(=O)c1ccc(OCCC2CCOCC2)cc1,EGFR T790M,cell-free assay,competition with immobilised ligand,1 µM,94
O=C(NCCCN1CCOCC1)c1ccc(Nc2nccc(-c3cc4ccccc4s3)n2)cc1,EGFR,binding,competition with immobilised ligand,1 µM,87
O=C(Nc1c[nH]nc1C(=O)NC1CCNCC1)c1cc(F)cc(F)c1,EGFR T790M,binding,competition with immobilised ligand,1 µM,100
CN(c1nccc(-c2cnn3ncccc23)n1)C1CC1,EGFR del746-750,binding,,1 µM,100
CCOC(=O)c1cc2cc(-c3cc(C(=O)NCc4ccc(C(=O)O)cc4)nn3C)ccc2[nH]1,EGFR G719C,cell-free assay,competition with immobilised ligand,0.1 µM,100
CN(CCCC(F)(F)F)c1nccc(-c2cnn3ncccc23)n1,EGFR G719C,binding,,1 µM,100
CCC(=O)N[C@H]1CC[C@@H](C(=O)N(C)c2ccc(-c3nc4ccccc4o3)cc2)C1,EGFR del746-750,cell-free assay,competition with immobilised ligand,1 µM,78
Cc1cnc(Nc2ccc(C(=O)N3CCC(N4CCCC4)CC3)cc2)nc1-c1cc2ccccc2s1,"Epidermal growth factor receptor (EGFR, Homo sapiens, UniProt P00533, G719S)",binding,competition with immobilised ligand,1 µM,97
O=C(N1CCS(=O)(=O)CC1)N1C[C@H](c2ccc(OC(F)(F)F)cc2)C[C@H](c2nc(C3CC3)no2)C1,EGFR T790M,cell-free assay,competition with immobilised ligand,1 µM,100
C[C@H]1CCN(c2nccc(-c3cnn4ncccc34)n2)C1,EGFR L858R/T790M,binding,,1 µM,80
c1cncc(-c2cccc(Nc3nccc(NC4CCCCC4)n3)c2)c1,EGFR L861Q,binding,competition with immobilised ligand,10 µM,53
CN(c1ccnc(CNc2nc(Nc3ccc4c(c3)CC(=O)N4)ncc2C(F)(F)F)n1)S(C)(=O)=O,EGFR del752-759,cell-free assay,competition with immobilised ligand,1 µM,76
N[C@H]1CCN(c2nccc(-c3cnn4ncccc34)n2)C1,EGFR del746-750,binding,,1 µM,98
COc1cnc(Nc2cccc(S(N)(=O)=O)c2)nc1N1CCN(c2ccccc2)C(=O)C1,"Epidermal growth factor receptor (EGFR, Homo sapiens, UniProt P00533, del747-752/P753S)",binding,competition with immobilised ligand,1 µM,75
